# Out of some 360,000 compounds screened, about 890 (0.25%) were called active. This excerpt belongs to a sample that is enriched for actives. A number with no mark means an inactive call.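 The calls were made as follows: active = inhibition at 20 µM, scaled per plate between control wells, above about 37% (limit read from the data); inactive = the rest.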
# Molecular target: Tyrosine-protein phosphatase non-receptor type 5 (Homo sapiens) (UniProt P54829)
# Experiment: inhibition of human PTPN5 enzyme activity – biochemical, fluorescence intensity, uHTS, primary screen (AID 588621);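 also: 0% = DMSO with enzyme and substrate and 100% = substrate only without enzyme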
# Details: recombinant STEP, OMFP fluorogenic substrate, at 20 µM, active compounds read high
# Method in brief: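 Measure: Control-normalized % inhibition with plate pattern correction | Test system: STEP phosphatase, cell-free reaction | Medium: pH 6.0 Bis-Tris with DTT and Tween 20 | Technique: Fluorescence, 480/540 nm | Times: Reaction 20 min, ambient temperature | Doses: Single compound dose of 20 µM, 1% DMSO final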
# Sequence of Tyrosine-protein phosphatase non-receptor type 5 (Homo sapiens) (P54829 whole entry, looked up): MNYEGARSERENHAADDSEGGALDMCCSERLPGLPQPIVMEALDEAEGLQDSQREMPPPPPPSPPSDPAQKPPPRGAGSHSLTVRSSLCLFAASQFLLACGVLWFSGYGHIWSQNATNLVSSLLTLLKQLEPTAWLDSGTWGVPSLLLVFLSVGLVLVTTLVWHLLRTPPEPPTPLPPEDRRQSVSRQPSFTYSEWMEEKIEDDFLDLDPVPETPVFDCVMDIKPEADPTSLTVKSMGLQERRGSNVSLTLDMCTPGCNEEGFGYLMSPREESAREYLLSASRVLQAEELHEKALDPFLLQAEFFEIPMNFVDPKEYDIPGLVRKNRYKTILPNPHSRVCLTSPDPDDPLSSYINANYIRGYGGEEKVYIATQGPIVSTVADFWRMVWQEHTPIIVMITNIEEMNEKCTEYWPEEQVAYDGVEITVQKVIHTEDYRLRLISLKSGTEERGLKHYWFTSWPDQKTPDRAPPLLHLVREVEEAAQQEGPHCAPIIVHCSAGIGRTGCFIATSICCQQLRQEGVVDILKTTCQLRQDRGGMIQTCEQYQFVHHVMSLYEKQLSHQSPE
row,Compound,inhibition
1,CC1CC=CCC12C(=O)NC(=S)NC2=O (stereo not given),0%
2,COc1ccc(-n2c(-c3ccccc3)nc3ccccc3c2=O)cc1,-0.9%
3,O=C(c1cc2nc(-c3ccccc3)cc(-c3ccccc3)n2n1)N1CCC2(CC1)OCCO2,0.4%
4,COc1ccc(N2C(=O)/C(=C/c3ccco3)C(=O)NC2=S)cc1,63.7% (active)
5,CN(C)CCN(CC1CCCN(Cc2ccccc2F)C1)C(=O)Cc1ccc(F)c(F)c1 (stereo not given),-2%
